From PubChem
In the library only some 3.5% were active in any assay of this set; here they are far more common.
RGS4 inh: RGS4 inhibitors, primary screen, cell-based, HEK293 M3R inducible RGS4, calcium flux | Regulator of G-protein signaling 4 (Homo sapiens), P49798 | Fluo-4 calcium flux; hits give high values; triggered by carbachol at its EC20 | B-score at 10 µM | actives 0.45% (n = 310,000);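 active = B-score, a plate-corrected calcium signal, over three deviations above library mean, with baseline fluorescence within five deviations of library mean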;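 note: RGS4 expression induced by doxycycline in cells with stable M3 receptor; B-score is computed from the integrated fluorescence ratio over baseline after carbachol; higher B-score means a larger calcium signal and so more RGS4 inhibition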
Target sequence (P49798 whole entry, looked up): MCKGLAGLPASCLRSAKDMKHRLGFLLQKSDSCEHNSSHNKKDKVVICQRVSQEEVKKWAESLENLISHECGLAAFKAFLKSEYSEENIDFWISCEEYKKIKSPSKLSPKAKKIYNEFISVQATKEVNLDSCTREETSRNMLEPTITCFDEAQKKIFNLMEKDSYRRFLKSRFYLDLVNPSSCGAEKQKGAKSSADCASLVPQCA
RGS4 act: RGS4 potentiators or activators, primary screen, cell-based, HEK293 M3R inducible RGS4, calcium flux; B-score at 10 µM; actives 0.92% (n = 310,000); carbachol calcium flux Fluo4; hits give low values;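 active = B-score of the integrated calcium signal more than 4 SD below the library mean, with starting fluorescence not abnormally high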;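 note: negative B-score means reduced calcium response which marks RGS4 activation or potentiation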
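Assay system: HEK293 FlpIn-TREx cells, stable M3R, doxycycline-inducible RGS4 / Probe or stimulus: carbachol, ECmax concentration / Times: overnight RGS4 induction, 30 min dye load 37 °C, 20 min compound RT / Signal: kinetic calcium fluorescence imaging with Fluo4-AM dye, 2 µM / Measure: Agonist-evoked peak-minus-minimum fluorescence over baseline, integrated ratio, B score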
MrgX1 antag: antagonists of human MrgX1 receptor, primary screen, HEK293 cells, Fluo-4 calcium flux; B-score at 10 µM; BAM8-22 antagonism; hits give low values; Mas-related G-protein coupled receptor member X1 (Homo sapiens), Q96LB2; actives 1.3% (n = 310,000);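 active = calcium-response B-score plate-corrected more than 3 library SD below zero, starting fluorescence within 5 deviations, no agonist response on first addition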;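 note: peak minus trough fluorescence over baseline after final BAM8-22 challenge near maximal dose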
Target sequence (Q96LB2 whole entry, looked up): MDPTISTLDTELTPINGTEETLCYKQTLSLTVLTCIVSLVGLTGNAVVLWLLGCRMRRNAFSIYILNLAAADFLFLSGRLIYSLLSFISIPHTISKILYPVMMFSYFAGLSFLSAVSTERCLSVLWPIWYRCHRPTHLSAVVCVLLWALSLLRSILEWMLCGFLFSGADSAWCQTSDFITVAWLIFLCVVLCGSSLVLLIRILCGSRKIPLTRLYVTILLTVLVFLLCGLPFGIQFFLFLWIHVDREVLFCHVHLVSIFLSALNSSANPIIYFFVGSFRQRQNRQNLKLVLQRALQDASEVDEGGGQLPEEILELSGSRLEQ
MrgX1 allo act: positive allosteric modulators of MrgX1, primary screen, HEK293 cells, Fluo-4 calcium flux; B-score at 10 µM; AID 588675, 2011; actives 0.63% (n = 310,000); Mas-related G-protein coupled receptor member X1 (Homo sapiens), Q96LB2; FDSS; hits give high values;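 active = plate-corrected calcium response at least 3 library SD above typical, normal starting fluorescence, not activating the receptor alone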;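 note: compound read alongside a low EC10 to EC30 dose of BAM8-22 agonist; peak minus trough fluorescence over baseline measured at the second addition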
MrgX1 agonist: agonists of human MrgX1 receptor, primary screen, HEK293 cells, Fluo-4 calcium flux; Mas-related G-protein coupled receptor member X1 (Homo sapiens), Q96LB2; Fluo-4 calcium fluorescence, agonist mode; hits give high values; B-score at 10 µM; actives 0.44% (n = 310,000);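 active = calcium response B-score plate-corrected fluorescence ratio at least 3 library SD, with starting fluorescence B-score inside 5 SD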
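Assay system: stable human MrgX1 HEK293 cell line. Quantity: 15,000 cells per well. Schedule: cells plated overnight, dye loaded 0.5 h 37 °C, 0.5 h room temperature. Detection: Fluo-4 NW calcium-flux fluorescence, kinetic read. Read-out basis: peak-minus-minimum fluorescence over baseline, converted to B scores. Control set: positive and negative control wells on each plate.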
The depositor's hits bear a star; i = inactive; . = no result given.

SMILES | RGS4 inh | RGS4 act | MrgX1 antag | MrgX1 allo act | MrgX1 agonist
COc1ccc(CNC(=O)COc2cccnc2[N+](=O)[O-])cc1OC | i | i | i | 6.9* | i
CN(CC(=O)Nc1cccc(F)c1)C(=O)C1CC(=O)N(Cc2ccccc2)C1 (stereo not drawn) | i | i | i | i | i
O=C(Cn1ncc2c3ccccc3n(Cc3ccccc3)c2c1=O)NCCCN1CCCC1=O | i | i | -8.1* | i | i
Cc1nn(-c2ccccc2)c(Cl)c1C(=O)N1CCN(c2ncnc3c2cnn3-c2ccccc2)CC1 | i | i | -7.6* | i | i
O=C(NNc1c2ccccc2nc2ccccc12)c1ccccc1O | i | i | i | i | i
CC1CCCCN1CC(=O)NC(c1ccccc1)c1ccccc1 (stereo not drawn) | i | -7.3* | i | i | i
Cc1ccccc1-n1nc2c(c1NC(=O)c1ccc3c(c1)OCO3)CS(=O)(=O)C2 | i | i | i | i | i
Cc1ccc(C(=O)COc2cc(C)nc3nncn23)cc1 | i | i | i | i | i
COc1ccc(CN(C(=O)CSc2nnc(-c3c[nH]c4ccccc34)o2)c2ccc(F)cc2)cc1OC | i | -8.4* | i | i | i
CN1CCN(CC#CC(C)(O)C2CC3C=CC2C3)CC1 (stereo not drawn) | i | i | i | i | i
Cc1ccc2nc(-c3ccc(N4C(=O)CC(N5CCC(C(N)=O)CC5)C4=O)cc3)sc2c1 (stereo not drawn) | i | i | i | i | i
CC(C)N1C(=O)CCC1C(=O)N1CCC(Cc2ccccc2)CC1 (stereo not drawn) | i | i | -5.9* | i | i
CCOC(=O)C1=C(CS(=O)(=O)c2ccc(C)cc2)NC(=O)NC1c1cc(OC)c(O)c(OC)c1 (stereo not drawn) | i | i | i | i | i
O=C(NC1CCCCC1)C1COc2ccccc2O1 (stereo not drawn) | i | -7.6* | i | i | i
CCN(CC)CCCNC(=O)c1ccc(N2CCCCC2)c(NS(=O)(=O)c2ccc(C)cc2)c1 | i | i | i | i | 27*
O=C1/C(=C\c2cccc([N+](=O)[O-])c2O)SC(=S)N1Cc1ccccc1 | i | i | -8* | i | i
CCOC(=O)C(NCCOC)(NC(C)=O)C(F)(F)F (stereo not drawn) | i | i | i | i | i
CC1(C)CC(=O)c2sc(NS(=O)(=O)c3ccc(Cl)cc3)nc2C1 | i | i | i | i | i
CNC[C@@H](CC1CCCCC1)NC[C@H](CC(C)C)NCCc1cccc(C(F)(F)F)c1 | i | -7.3* | i | i | i
CC(CNC(=O)c1cccs1)c1ccc([N+](=O)[O-])cc1 (stereo not drawn) | i | i | -4.6* | i | i
CC(NC(=O)c1ccc(CS(=O)(=O)c2ccc(Cl)cc2)o1)c1ccc2c(c1)OCCO2 (stereo not drawn) | i | -7.4* | i | i | i
COc1ccc(C(=O)N/C(=C\c2cccc([N+](=O)[O-])c2)C(=O)Nc2cccc(C(=O)O)c2)cc1 | i | i | -6.9* | i | i
CNCc1ccccc1Sc1ccc(O)c(O)c1 | i | -7.5* | -5.7* | i | i
COc1ccc(CN(CCC(c2ccccc2)c2ccc(OC(C)C)cc2)C(=O)CCl)cc1OC (stereo not drawn) | i | -7.1* | i | 10* | i
Nc1cc2c3c(cccc3c1)C(=O)N(CCN1CCCC1)C2=O | i | i | -4.7* | i | i
SMILES | RGS4 inh | RGS4 act | MrgX1 antag | MrgX1 allo act | MrgX1 agonist
O=C(Nc1cccc(-c2nc3ccccc3s2)c1)c1cc(=O)c2ccccc2o1 | i | i | i | i | i
COCCN(C(=O)c1ccco1)c1nnc(-c2ccc(OC)c(OC)c2)s1 | i | i | i | i | i
Cc1cccc(NC(=O)C2C3CCCCC32)c1 (stereo not drawn) | i | i | i | i | i
CC1CCCCN1S(=O)(=O)c1ccc(C(=O)Nc2nnc(-c3ccncc3)o2)cc1 (stereo not drawn) | i | i | i | i | i
COc1ccc2cc(-c3[nH]ncc3CN3CCCCO3)ccc2c1 | i | i | i | i | 35*
C=CCOc1ccc(/C=C2\SC(=Nc3cccnc3)NC2=O)cc1 | i | i | -4.9* | i | i
CC1CCc2c(sc3nc(C(C)(C)C)nc(N4CCN(C(=O)CCl)CC4)c23)C1 (stereo not drawn) | i | -7.6* | i | i | i
CC(C)CCn1nnnc1CN1CCN(C(=O)c2ccco2)CC1 | i | i | i | i | i
Cc1cc2oc(=O)cc(CN3CCc4ccccc43)c2cc1Cl | i | i | i | i | 54*
Cc1cc(=O)oc2cc(OCC(=O)OCC(=O)Nc3c(C)n(C)n(-c4ccccc4)c3=O)ccc12 | i | i | -8.8* | i | i
CC1(C(=O)NNC(=S)NCc2ccco2)CC1(Cl)Cl (stereo not drawn) | i | i | -4.7* | i | i
CC1CCN(c2ccc3nnc(CCC(=O)Nc4cccc(F)c4)n3n2)CC1 | i | i | i | i | i
COc1ccc(OC)c(CCNC(=O)CN2C(=O)CCSc3ccccc32)c1 | i | i | i | i | i
COc1ccc(CN(C(=O)Cn2nnc(-c3ccc(C)o3)n2)C(C(=O)NCC2CCCO2)c2ccco2)cc1 (stereo not drawn) | i | i | i | i | i
NC(=O)NC(Cc1ccccc1)C(=O)NCCCSc1ccccc1 (stereo not drawn) | i | i | i | i | i
COc1cc(/C=C2/C(=O)NN(c3cccc(C)c3)C2=O)cc([N+](=O)[O-])c1O | i | i | -9.6* | i | i
Cc1ccc(C(=O)Nc2ncc([N+](=O)[O-])s2)cc1 | i | i | -4.5* | i | i
CCC(C)[C@H]1COCCS(=O)(=O)N1Cc1ccccc1 (stereo partly drawn) | i | i | i | i | i
CCOC(=O)C1=C(CSc2nc3c(cc2C#N)CN(C)CC3)OC(N)=C(C#N)C1c1ccccc1 (stereo not drawn) | . | . | i | i | i
Cc1nn(CCCC(=O)NCCc2ccccc2)c(C)c1[N+](=O)[O-] | i | i | i | 7.2* | i
COc1ccc(-c2csc(NC(=O)c3ccc(OCC(=O)N4CCOCC4)c(OC)c3)n2)cc1 | i | i | -5.1* | i | i
COc1ccc(Br)cc1S(=O)(=O)NCc1ccccc1 | i | i | -4.9* | i | i
O=C(Cc1c(Cl)cccc1Cl)OCC(=O)N1CCN(C(=O)c2ccco2)CC1 | i | i | i | i | i
O=C(NCc1ccccc1)c1onc(CS(=O)(=O)c2ccccn2)c1C(=O)NCc1ccccc1 | i | i | i | i | i
O=C(/C=C/Nc1ccc(Br)cc1F)c1ccccc1 | i | i | -6* | i | i
